Bounds are passed on as bounds.

The results in this text go back to ChEMBL document CHEMBL3232916, “1-(4-Methoxyphenyl)-5-(3,4,5-trimethoxyphenyl)-1H-1,2,4-triazole-3-carboxamides: synthesis, molecular modeling, evaluation of their anti-inflammatory activity and ulcerogenicity” (Eur J Med Chem, 2014).

The subject of data set [1] is Rattus norvegicus. Put plainly: Antiinflammatory activity in albino rat assessed as inhibition of carrageenan-induced paw edema at 0.28 mmol/kg, po administered 30 mins before carrageenan challenge measured after 1 hr relative to control. The data set is classed as functional. A digest of the protocol:
(§1)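 Male albino rats, n = 4 per group. Dosed orally as a suspension in 0.5% w/v CMC in water; controls received CMC alone. 0.1 mL of freshly prepared 1% carrageenan in saline was injected subplantar into the right hind paw 30 min after dosing, with saline in the left paw. Right paw thickness was read by Vernier caliper before and at 1–5 h. Result is % decrease in edema vs control, mean ± S.E.M.; one-way ANOVA.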
For orientation: In the carrageenan paw model, swelling and tenderness develop within hours.

For data set [2], the system named is Rattus norvegicus. Nature of the data set: Antiinflammatory activity in albino rat assessed as inhibition of carrageenan-induced paw edema at 0.28 mmol/kg, po administered 30 mins before carrageenan challenge measured after 2 hrs relative to control. It counts as functional. A digest of the protocol: as §1
Data set [3] has as its system Rattus norvegicus. Nature of the data set: Antiinflammatory activity in albino rat assessed as inhibition of carrageenan-induced paw edema at 0.28 mmol/kg, po administered 30 mins before carrageenan challenge measured after 3 hrs relative to control. It counts as functional. An outline of the steps:
as §1

Data set [4] relates to Rattus norvegicus. Put plainly: Antiinflammatory activity in albino rat assessed as inhibition of carrageenan-induced paw edema at 0.28 mmol/kg, po administered 30 mins before carrageenan challenge measured after 4 hrs relative to control. The data set is classed as functional. A digest of the protocol: as §1
Data set [5] concerns Rattus norvegicus. Put plainly: Antiinflammatory activity in albino rat assessed as inhibition of carrageenan-induced paw edema at 0.28 mmol/kg, po administered 30 mins before carrageenan challenge measured after 5 hrs relative to control. The data set is classed as functional. A digest of the protocol: as §1
For data set [6], the system named is Rattus norvegicus. Put plainly: Ulcerogenic effect in albino rat assessed as ulcer index at 0.28 mmol/kg, po. The data set is classed as toxicity, organism-based. The conditions noted are these: in vivo. An outline of the steps: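 Rat gastric ulcers were graded by area: level I <1 mm², level II 1–3 mm², level III >3 mm². Ulcer index = 1×(level I count) + 2×(level II) + 3×(level III). Reported as mean ± S.E.M., n = 4.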

The test system of data set [7] is Rattus norvegicus. Put plainly: Antiinflammatory activity in albino rat assessed as inhibition of carrageenan-induced paw edema at 0.28 mmol/kg, po administered 30 mins before carrageenan challenge measured after 3 hrs relative to indomethacin. The data set is classed as functional. The following applies: read-out: INH. An outline of the steps: (§2)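 Calculated from the 3 h % edema inhibition in carrageenan paw edema (male albino rats, oral dosing in 0.5% CMC 30 min before 1% carrageenan subplantar injection). Expressed as % of the inhibition given by the reference drug in the same assay.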

The subject of data set [8] is Rattus norvegicus. Put plainly: Antiinflammatory activity in albino rat assessed as inhibition of carrageenan-induced paw edema at 0.28 mmol/kg, po administered 30 mins before carrageenan challenge measured after 3 hrs relative to celecoxib. It counts as functional. The following applies: read-out: INH. A digest of the protocol:
as §2

The target of data set [9] is T1, Prostaglandin G/H synthase 1 (Ovis aries, UniProt P05979).
T1 sequence (P05979 whole entry): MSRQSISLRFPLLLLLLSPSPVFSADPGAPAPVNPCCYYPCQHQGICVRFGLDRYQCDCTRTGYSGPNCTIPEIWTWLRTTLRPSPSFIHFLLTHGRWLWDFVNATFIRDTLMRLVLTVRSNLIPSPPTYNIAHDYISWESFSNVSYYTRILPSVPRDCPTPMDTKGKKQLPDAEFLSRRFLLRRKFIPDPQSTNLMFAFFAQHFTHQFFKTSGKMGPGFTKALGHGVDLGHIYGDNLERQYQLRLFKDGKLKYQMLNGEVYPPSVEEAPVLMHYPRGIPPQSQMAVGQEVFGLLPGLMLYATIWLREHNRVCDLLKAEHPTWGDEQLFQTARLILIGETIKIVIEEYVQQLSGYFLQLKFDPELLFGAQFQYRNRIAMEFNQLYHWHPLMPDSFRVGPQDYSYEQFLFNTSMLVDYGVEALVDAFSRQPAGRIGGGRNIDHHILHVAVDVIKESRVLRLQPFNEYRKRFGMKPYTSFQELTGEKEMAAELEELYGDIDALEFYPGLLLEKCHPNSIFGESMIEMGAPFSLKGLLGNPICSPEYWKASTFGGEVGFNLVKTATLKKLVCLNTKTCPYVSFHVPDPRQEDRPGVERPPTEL
Put plainly: Inhibition of ovine COX1 assessed as prostaglandin F2alpha level.

Data set [10] concerns the target T2, Prostaglandin G/H synthase 2 (Homo sapiens, UniProt P35354).
T2 sequence (P35354 whole entry): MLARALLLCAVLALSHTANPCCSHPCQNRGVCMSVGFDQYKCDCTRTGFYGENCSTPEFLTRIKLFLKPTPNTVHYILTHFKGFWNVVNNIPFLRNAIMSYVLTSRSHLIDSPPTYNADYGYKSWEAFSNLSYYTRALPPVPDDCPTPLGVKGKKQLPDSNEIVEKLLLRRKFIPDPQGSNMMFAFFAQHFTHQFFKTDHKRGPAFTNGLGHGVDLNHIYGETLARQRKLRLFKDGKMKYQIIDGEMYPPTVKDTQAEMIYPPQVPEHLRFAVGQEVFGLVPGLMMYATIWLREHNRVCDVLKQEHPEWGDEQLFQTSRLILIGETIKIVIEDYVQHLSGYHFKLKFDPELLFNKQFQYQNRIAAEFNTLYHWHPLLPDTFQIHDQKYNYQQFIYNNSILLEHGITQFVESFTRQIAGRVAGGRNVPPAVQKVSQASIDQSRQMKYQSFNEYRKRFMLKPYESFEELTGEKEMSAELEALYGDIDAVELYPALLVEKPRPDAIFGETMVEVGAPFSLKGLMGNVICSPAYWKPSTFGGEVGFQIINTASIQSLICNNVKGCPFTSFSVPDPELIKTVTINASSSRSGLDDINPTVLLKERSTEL
Nature of the data set: Inhibition of human recombinant COX2 assessed as prostaglandin F2alpha level.

On to `COc1ccc(-n2nc(C(=O)Nc3ccccc3)nc2-c2cc(OC)c(OC)c(OC)c2)cc1`, for which the inhibition in vivo (commonly the change of the read-out against control, counted positive when it falls) at 280 µmol/kg with Rattus norvegicus [1] is 45%; in the data set with Rattus norvegicus [2], 51%; in the data set on Rattus norvegicus [3], 54%; in the data set on Rattus norvegicus [4], 50%; in the data set with Rattus norvegicus [5] it was 46%. In addition, the UI in the data set on Rattus norvegicus [6] was determined as 4. The paw edema inhibition relative to indomethacin at 280 µmol/kg with Rattus norvegicus [7] is 69%. In the data set with Rattus norvegicus [8], the paw edema inhibition relative to celecoxib at 280 µmol/kg worked out at 79%.

On to `COc1ccc(NC(=O)c2nc(-c3cc(OC)c(OC)c(OC)c3)n(-c3ccc(OC)cc3)n2)cc1`, for which the inhibition in vivo at 280 µmol/kg in the data set with Rattus norvegicus [1] stood at 39%; in the data set with Rattus norvegicus [2], 45%; with Rattus norvegicus [3], 67%; in the data set on Rattus norvegicus [4] it was 63%; in the data set with Rattus norvegicus [5], 51%. Further, the UI with Rattus norvegicus [6] came out at 4.5. In addition, in the data set with Rattus norvegicus [7], the paw edema inhibition relative to indomethacin at 280 µmol/kg amounted to 86%. In addition, the paw edema inhibition relative to celecoxib at 280 µmol/kg in the data set with Rattus norvegicus [8] was determined as 99%.

Take `COc1ccc(-n2nc(C(=O)Nc3ccc(OC)c(OC)c3)nc2-c2cc(OC)c(OC)c(OC)c2)cc1`: the inhibition in vivo at 280 µmol/kg with Rattus norvegicus [1] was 57%; in the data set with Rattus norvegicus [2], 68%; in the data set with Rattus norvegicus [3] it was 78%; in the data set with Rattus norvegicus [4], 70%; in the data set on Rattus norvegicus [5] it was 61%. The UI with Rattus norvegicus [6] is on record as 7. Moreover, the paw edema inhibition relative to indomethacin at 280 µmol/kg with Rattus norvegicus [7] turned out to be 100%. The paw edema inhibition relative to celecoxib at 280 µmol/kg with Rattus norvegicus [8] is 115%. The IC50 in data set [9] and in data set [10] was more than 100 µM each time.

As to `COc1ccc(-n2nc(C(N)=O)nc2-c2cc(OC)c(OC)c(OC)c2)cc1`, the inhibition in vivo at 280 µmol/kg in the data set with Rattus norvegicus [1] amounted to 40%; with Rattus norvegicus [2] it was 59%; with Rattus norvegicus [3], 72%; in the data set with Rattus norvegicus [4], 71%; with Rattus norvegicus [5], 64%. The UI with Rattus norvegicus [6] was 9. Moreover, the paw edema inhibition relative to indomethacin at 280 µmol/kg with Rattus norvegicus [7] amounted to 92%. In addition, the paw edema inhibition relative to celecoxib at 280 µmol/kg in the data set on Rattus norvegicus [8] worked out at 106%.

For `Cc1ccc(-c2cc(C(F)(F)F)nn2-c2ccc(S(N)(=O)=O)cc2)cc1` [CELECOXIB], the inhibition in vivo at 280 µmol/kg in the data set with Rattus norvegicus [1] worked out at 42%; with Rattus norvegicus [2], 48%; in the data set with Rattus norvegicus [3], 68%; with Rattus norvegicus [4] it was 57%; with Rattus norvegicus [5], 51%. Further, the UI in the data set with Rattus norvegicus [6] was 0.5.

For the compound `COc1ccc(-n2nc(C(=O)Nc3ccc(C)cc3)nc2-c2cc(OC)c(OC)c(OC)c2)cc1`, the inhibition in vivo at 280 µmol/kg is 38% in the data set on Rattus norvegicus [1]; 60% in the data set on Rattus norvegicus [2]; 60% with Rattus norvegicus [3]; 58% in the data set on Rattus norvegicus [4]; 42% in the data set on Rattus norvegicus [5]. Moreover, in the data set with Rattus norvegicus [6], the UI was 5.5. Moreover, the paw edema inhibition relative to indomethacin at 280 µmol/kg in the data set on Rattus norvegicus [7] worked out at 77%. Also, the paw edema inhibition relative to celecoxib at 280 µmol/kg with Rattus norvegicus [8] came to 88%.

With `CCNC(=O)c1nc(-c2cc(OC)c(OC)c(OC)c2)n(-c2ccc(OC)cc2)n1`, the inhibition in vivo at 280 µmol/kg with Rattus norvegicus [1] turned out to be 60%; in the data set with Rattus norvegicus [2] it was 68%; in the data set with Rattus norvegicus [3], 69%; in the data set with Rattus norvegicus [4], 58%; with Rattus norvegicus [5] it was 52%. The UI in the data set on Rattus norvegicus [6] is 9. In addition, in the data set on Rattus norvegicus [7], the paw edema inhibition relative to indomethacin at 280 µmol/kg was found to be 88%. Also, the paw edema inhibition relative to celecoxib at 280 µmol/kg with Rattus norvegicus [8] turned out to be 101%.
